# Experimental data as given in ChEMBL document CHEMBL1145150, “Synthesis and biological activity of nitronyl nitroxide containing peptides” (J Med Chem, 2005).
# Residues, ends and D or L forms follow the SMILES beside them. *: point of attachment. X1 = CC1(C)N(O)C(c2ccc(OCC(=O)*)cc2)=[N+]([O-])C1(C)C
# Tests used:
# Rattus norvegicus [1] = assay: Thrombolytic activity (10.0 umol/kg) expressed as the reduction of thrombus mass determined in male wistar rats; assay type: functional
# Summary of the method: (§1)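 Male Wistar rats (200–300 g) were anesthetized with pentobarbital sodium (80.0 mg/kg i.p.). A steel helix was left for 15 min in 1.0 mL of carotid blood, then weighed. It was placed in a heparin-filled (50 IU/mL) polyethylene shunt into the left jugular vein. Heparin and then the test agent were injected through the shunt. Blood circulated 90 min, the helix was reweighed, and thrombus mass reduction was recorded (ANOVA).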
# Rattus norvegicus [2] = assay: Thrombolytic activity (5.0 umol/kg) expressed as the reduction of thrombus mass determined in male wistar rats; assay type: functional; summary of the method: as §1
# Rattus norvegicus [3] = organism: Rattus norvegicus; assay: Concentration of compound (1 umol/L) required to inhibit acetylcholine-induced vasorelaxation of rat aortic strip relative to control; assay type: functional, Aorta
# Oryctolagus cuniculus [4] = organism: Oryctolagus cuniculus; assay: Effect (2.2 ug) on euglobulin clot lysis time determined using rabbit euglobulin; assay type: functional
# Summary of the method: (§2)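 Rabbit plasma was diluted 1:20 in distilled water and precipitated at pH 5.7 with 0.25% acetic acid for 30 min at 4 °C. It was spun at 2000g for 15 min, and the euglobulin pellet was resuspended to the original plasma volume in 50 mM sodium barbiturate buffer (pH 7.8; 1.66 mM CaCl₂, 0.68 mM MgCl₂, 93.96 mM NaCl). Saline, urokinase or test agent was added to the clots, and time to clot lysis was read in a microplate.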
# Oryctolagus cuniculus [5] = organism: Oryctolagus cuniculus; assay: Fibrinolytic activity (0.4 ug) determined in fibrinogen-agarose mixture coagulated with […] of thrombin; assay type: functional
# Summary of the method: (§3)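 Plates were cast from equal volumes of 0.3% rabbit fibrinogen and 0.95% agarose, both in 50 mM sodium barbiturate buffer (pH 7.8), clotted with thrombin (100 IU/mL) and held 30 min at 4 °C. Wells 5 mm across were punched and loaded with 30 µL of saline, urokinase or test agent. Fibrinolysis was expressed as lysis area.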
# Oryctolagus cuniculus [6] = organism: Oryctolagus cuniculus; assay: Effect (1.1 ug) on euglobulin clot lysis time determined using rabbit euglobulin; assay type: functional; summary of the method: as §2
# Rattus norvegicus [7] = organism: Rattus norvegicus; assay: Concentration of compound (0.01 umol/L) required to inhibit acetylcholine-induced vasorelaxation of rat aortic strip relative to control; assay type: functional, Aorta
# PC-12 [8] = assay: Free radical scavenging activity of compound (25 uM) evaluated against […] in PC12 cells; assay type: functional, cell-based; details: Rattus norvegicus
# PC-12 [9] = assay: Free radical scavenging activity of compound (25 uM) evaluated against OH in PC12 cells; assay type: functional, cell-based; details: Rattus norvegicus
# Summary of the method: (§4)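 PC12 cells were grown in DMEM with 10% heat-inactivated horse serum, 5% FBS and 1.0 mM pyruvate at 37 °C and 5% CO₂. Cells were seeded at 20 000/well on poly-L-lysine and attached 24 h, then pretreated 1 h with 12.5–200 µM compound. Insults were: NO, 2 mM nitroprusside for 2 h, then 14 h in fresh medium; H₂O₂, 1 mM for 1 h; OH, 1 mM H₂O₂/30 µM Fe(II) for 1 h. Survival was read by MTT.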
# Oryctolagus cuniculus [10] = organism: Oryctolagus cuniculus; assay: Fibrinolytic activity (0.2 ug) determined in fibrinogen-agarose mixture coagulated with […] of thrombin; assay type: functional; summary of the method: as §3
# PC-12 [11] = assay: Free radical scavenging activity of compound (25 uM) evaluated against hydrogen peroxide in PC12 cells; assay type: functional, cell-based; details: Rattus norvegicus; summary of the method: as §4
# Rattus norvegicus [12] = assay: Thrombolytic activity (15.0 umol/kg) expressed as the reduction of thrombus mass determined in male wistar rats; assay type: functional; summary of the method: as §1
# Oryctolagus cuniculus [13] = organism: Oryctolagus cuniculus; assay: Effect (0.6 ug) on euglobulin clot lysis time determined using rabbit euglobulin; assay type: functional; summary of the method: as §2
# Oryctolagus cuniculus [14] = organism: Oryctolagus cuniculus; assay: Fibrinolytic activity (0.8 ug) determined in fibrinogen-agarose mixture coagulated with […] of thrombin; assay type: functional; summary of the method: as §3
# Rattus norvegicus [15] = organism: Rattus norvegicus; assay: Concentration of compound (0.1 umol/L) required to inhibit acetylcholine-induced vasorelaxation of rat aortic strip relative to control; assay type: functional, Aorta
# Rattus norvegicus [16] = organism: Rattus norvegicus; assay: Concentration of compound (1 uM) required to inhibit acetylcholine-induced vasorelaxation of rat aortic strip relative to control; assay type: functional, Aorta
# PC-12 [17] = assay: Free radical scavenging activity of compound (12.5 uM) evaluated against nitric oxide in PC12 cells; assay type: functional, cell-based; details: Rattus norvegicus; summary of the method: as §4
# PC-12 [18] = assay: Free radical scavenging activity of compound (12.5 uM) evaluated against OH in PC12 cells; assay type: functional, cell-based; details: Rattus norvegicus; summary of the method: as §4
# Oryctolagus cuniculus [19] = organism: Oryctolagus cuniculus; assay: Effect (0.8 ug) on euglobulin clot lysis time determined using rabbit euglobulin; assay type: functional; summary of the method: as §2
# PC-12 [20] = assay: Free radical scavenging activity of compound (12.5 uM) evaluated against hydrogen peroxide in PC12 cells; assay type: functional, cell-based; details: Rattus norvegicus; summary of the method: as §4
# Oryctolagus cuniculus [21] = organism: Oryctolagus cuniculus; assay: Fibrinolytic activity (5 IU)) determined in fibrinogen-agarose mixture coagulated with […] of thrombin; assay type: functional; summary of the method: as §3
# Oryctolagus cuniculus [22] = organism: Oryctolagus cuniculus; assay: Effect (5 IU) on euglobulin clot lysis time determined using rabbit euglobulin; assay type: functional; summary of the method: as §2
# Rattus norvegicus [23] = assay: Thrombolytic activity (20 000 IU/kg) expressed as the reduction of thrombus mass determined in male wistar rats; assay type: functional, organism-based; summary of the method: as §1
# PC-12 [24] = assay: Free radical scavenging activity of compound (50 uM) evaluated against hydrogen peroxide in PC12 cells; assay type: functional, cell-based; details: Rattus norvegicus; summary of the method: as §4
# Oryctolagus cuniculus [25] = organism: Oryctolagus cuniculus; assay: Fibrinolytic activity (0.7 ug) determined in fibrinogen-agarose mixture coagulated with […] of thrombin; assay type: functional; summary of the method: as §3
# PC-12 [26] = assay: Free radical scavenging activity of compound (50 uM) evaluated against […] in PC12 cells; assay type: functional, cell-based; details: Rattus norvegicus
# Oryctolagus cuniculus [27] = organism: Oryctolagus cuniculus; assay: Effect (2.1 ug) on euglobulin clot lysis time determined using rabbit euglobulin; assay type: functional; summary of the method: as §2
# PC-12 [28] = assay: Free radical scavenging activity of compound (50 uM) evaluated against OH in PC12 cells; assay type: functional, cell-based; details: Rattus norvegicus; summary of the method: as §4
# Rattus norvegicus [29] = assay: Thrombolytic activity (5 umol/kg) expressed as the reduction of thrombus mass determined in male wistar rats; assay type: functional; summary of the method: as §1
# PC-12 [30] = assay: Free radical scavenging activity of compound (200 uM) evaluated against hydrogen peroxide in PC12 cells; assay type: functional, cell-based; details: Rattus norvegicus; summary of the method: as §4
# Rattus norvegicus [31] = assay: Thrombolytic activity (1 umol/kg) expressed as the reduction of thrombus mass determined in male wistar rats; assay type: functional; summary of the method: as §1
# PC-12 [32] = assay: Free radical scavenging activity of compound (200 uM) evaluated against OH in PC12 cells; assay type: functional, cell-based; details: Rattus norvegicus; summary of the method: as §4
# Oryctolagus cuniculus [33] = organism: Oryctolagus cuniculus; assay: Effect (2.3 ug) on euglobulin clot lysis time determined using rabbit euglobulin; assay type: functional; summary of the method: as §2
# PC-12 [34] = assay: Free radical scavenging activity of compound (200 uM) evaluated against […] in PC12 cells; assay type: functional, cell-based; details: Rattus norvegicus
# Rattus norvegicus [35] = assay: Thrombolytic activity (10 umol/kg) expressed as the reduction of thrombus mass determined in male wistar rats; assay type: functional; summary of the method: as §1
# Oryctolagus cuniculus [36] = organism: Oryctolagus cuniculus; assay: Effect (1.5 ug) on euglobulin clot lysis time determined using rabbit euglobulin; assay type: functional; summary of the method: as §2
# Oryctolagus cuniculus [37] = organism: Oryctolagus cuniculus; assay: Fibrinolytic activity (1.5 ug) determined in fibrinogen-agarose mixture coagulated with […] of thrombin; assay type: functional; summary of the method: as §3
# Oryctolagus cuniculus [38] = organism: Oryctolagus cuniculus; assay: Fibrinolytic activity (1.4 ug) determined in fibrinogen-agarose mixture coagulated with […] of thrombin; assay type: functional; summary of the method: as §3
# Oryctolagus cuniculus [39] = organism: Oryctolagus cuniculus; assay: Effect (1.4 ug) on euglobulin clot lysis time determined using rabbit euglobulin; assay type: functional; summary of the method: as §2
# Oryctolagus cuniculus [40] = organism: Oryctolagus cuniculus; assay: Fibrinolytic activity (1.3 ug) determined in fibrinogen-agarose mixture coagulated with […] of thrombin; assay type: functional; summary of the method: as §3
# Oryctolagus cuniculus [41] = organism: Oryctolagus cuniculus; assay: Effect (1.3 ug) on euglobulin clot lysis time determined using rabbit euglobulin; assay type: functional; summary of the method: as §2
molecule,measurement,setting,value
C[C@H](NC(=O)COc1ccc(C2=[N+]([O-])C(C)(C)C(C)(C)N2O)cc1)C(=O)N[C@@H](CCCN=C(N)N)C(=O)N1CCC[C@H]1C(=O)N[C@@H](C)C(=O)N[C@@H](CCCCN)C(=O)O (X1-ARPAK-OH),Reduction,Rattus norvegicus [1],19.91 mg
same,Reduction,Rattus norvegicus [2],16.27 mg
same,Inhibition,Rattus norvegicus [3],92.9%
same,ECLT,Oryctolagus cuniculus [4],104.12 min
same,Lysis area,Oryctolagus cuniculus [5],194.54 mm.mm
same,ECLT,Oryctolagus cuniculus [6],123.32 min
same,Inhibition,Rattus norvegicus [7],66.8%
same,EC50,PC-12 [8],89.1 µM
same,EC50,PC-12 [9],98.1 µM
same,Lysis area,Oryctolagus cuniculus [10],172.33 mm.mm
same,EC50,PC-12 [11],28.1 µM
same,Reduction,Rattus norvegicus [12],26.88 mg
same,ECLT,Oryctolagus cuniculus [13],145.61 min
same,Lysis area,Oryctolagus cuniculus [14],215.23 mm.mm
same,Inhibition,Rattus norvegicus [15],78.6%
CC1(C)N(O)C(c2ccc(OCC(=O)O)cc2)=[N+]([O-])C1(C)C,Reduction,Rattus norvegicus [1],15.89 mg
same,Inhibition,Rattus norvegicus [16],99.2%
same,EC50,PC-12 [17],91.2 µM
same,EC50,PC-12 [18],99.9 µM
same,ECLT,Oryctolagus cuniculus [19],218.56 min
same,EC50,PC-12 [20],30.2 µM
same,Lysis area,Oryctolagus cuniculus [14],23.96 mm.mm
UROKINASE,Lysis area,Oryctolagus cuniculus [21],224 mm.mm
same,ECLT,Oryctolagus cuniculus [22],126 min
same,Reduction,Rattus norvegicus [23],25.4 mg
C[C@H](NC(=O)[C@@H]1CCCN1C(=O)[C@H](CCCN=C(N)N)NC(=O)CNC(=O)COc1ccc(C2=[N+]([O-])C(C)(C)C(C)(C)N2O)cc1)C(=O)N[C@@H](CCCCN)C(=O)O (X1-GRPAK-OH),Reduction,Rattus norvegicus [1],19.7 mg
same,Reduction,Rattus norvegicus [2],16.34 mg
same,Inhibition,Rattus norvegicus [3],96%
same,Lysis area,Oryctolagus cuniculus [5],196.87 mm.mm
same,EC50,PC-12 [24],25.4 µM
same,Lysis area,Oryctolagus cuniculus [25],217.35 mm.mm
same,EC50,PC-12 [26],92.3 µM
same,ECLT,Oryctolagus cuniculus [6],126.51 min
same,Inhibition,Rattus norvegicus [7],69.3%
same,ECLT,Oryctolagus cuniculus [27],105.01 min
same,Lysis area,Oryctolagus cuniculus [10],175.04 mm.mm
same,EC50,PC-12 [28],95.4 µM
same,Reduction,Rattus norvegicus [12],26.64 mg
same,ECLT,Oryctolagus cuniculus [13],147.22 min
same,Inhibition,Rattus norvegicus [15],80.9%
C[C@H](NC(=O)[C@@H]1CCCN1C(=O)[C@H](CCCN=C(N)N)NC(=O)[C@H](CCC(N)=O)NC(=O)COc1ccc(C2=[N+]([O-])C(C)(C)C(C)(C)N2O)cc1)C(=O)N[C@@H](CCCCN)C(=O)O (X1-QRPAK-OH),Reduction,Rattus norvegicus [29],20.43 mg
same,Inhibition,Rattus norvegicus [3],95.6%
same,Lysis area,Oryctolagus cuniculus [5],215.12 mm.mm
same,ECLT,Oryctolagus cuniculus [6],117.96 min
same,Inhibition,Rattus norvegicus [7],68.3%
same,EC50,PC-12 [30],74.6 µM
same,Reduction,Rattus norvegicus [31],16.4 mg
same,EC50,PC-12 [32],94.2 µM
same,Lysis area,Oryctolagus cuniculus [10],195.38 mm.mm
same,ECLT,Oryctolagus cuniculus [33],100.09 min
same,ECLT,Oryctolagus cuniculus [13],136 min
same,EC50,PC-12 [34],91.8 µM
same,Lysis area,Oryctolagus cuniculus [14],230.15 mm.mm
same,Inhibition,Rattus norvegicus [15],80.1%
same,Reduction,Rattus norvegicus [35],28.85 mg
C[C@H](NC(=O)[C@@H]1CCCN1C(=O)[C@H](CCCN=C(N)N)NC(=O)[C@@H](N)CCC(N)=O)C(=O)N[C@@H](CCCCN)C(=O)O (H-QRPAK-OH),ECLT,Oryctolagus cuniculus [36],93.01 min
same,Reduction,Rattus norvegicus [1],21.17 mg
same,Inhibition,Rattus norvegicus [3],8.9%
same,Lysis area,Oryctolagus cuniculus [37],223.99 mm.mm
C[C@H](N)C(=O)N[C@@H](CCCN=C(N)N)C(=O)N1CCC[C@H]1C(=O)N[C@@H](C)C(=O)N[C@@H](CCCCN)C(=O)O (H-ARPAK-OH),Lysis area,Oryctolagus cuniculus [38],212.78 mm.mm
same,Reduction,Rattus norvegicus [1],18.54 mg
same,Inhibition,Rattus norvegicus [3],9.5%
same,ECLT,Oryctolagus cuniculus [39],96.38 min
C[C@H](NC(=O)[C@@H]1CCCN1C(=O)[C@H](CCCN=C(N)N)NC(=O)CN)C(=O)N[C@@H](CCCCN)C(=O)O (H-GRPAK-OH),Reduction,Rattus norvegicus [1],25.82 mg
same,Inhibition,Rattus norvegicus [3],9.2%
same,Lysis area,Oryctolagus cuniculus [40],230.54 mm.mm
same,ECLT,Oryctolagus cuniculus [41],91.09 min
